An excerpt weighted towards active compounds, which were near 4% of everything screened.
Statin myotox sup – suppression of simvastatin myotoxicity; AID 602340; C2C12 myotubes + simvastatin, ATP luminescence, 48 h; scaled: DMSO 0, geranylgeraniol control 100; 0.78% of 330,000 active; rescue of ATP level, % at 7.49 µM;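 active means mean ATP rescue above about 67%, or every replicate alone reaching that limit, limit read from the data, passing the limit was not always enough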;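 further: myotubes were challenged with 10 µM simvastatin during compound exposure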
E-sel inducer – E-selectin induction on HUVECs; 0.37% of 260,000 active; HUVEC E-selectin immunofluorescence imaging; normalized: neutral wells 0, TNF-alpha wells 100; activation, % at 7.58 µM; AID 686992; P16581;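 active means mean E-selectin-positive cell signal at least 10% of the positive control, reached in at least 60% of replicates, without over 20% cell loss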
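Test system – human umbilical vein endothelial cells (HUVEC), E-selectin induction · Input – 3,000 HUVEC seeded per well · Buffer or medium – EGM-2, gelatin · Compound dosing – single-point compound dose · Detection – immunofluorescence imaging · Measure – percent E-selectin-positive cells · Controls – TNF-alpha high, DMSO low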
SIRT5 block – blocks human SIRT5 desuccinylation of peptide | 1.1% of 330,000 active | AID 652115 | Q9NXA8 | inhibition, % at 15 µM | Purified SirT5, succinyl-peptide AMC, trypsin-coupled fluorescence; in the data active means inhibition above about 15%
Target sequence (Q9NXA8 whole entry, looked up): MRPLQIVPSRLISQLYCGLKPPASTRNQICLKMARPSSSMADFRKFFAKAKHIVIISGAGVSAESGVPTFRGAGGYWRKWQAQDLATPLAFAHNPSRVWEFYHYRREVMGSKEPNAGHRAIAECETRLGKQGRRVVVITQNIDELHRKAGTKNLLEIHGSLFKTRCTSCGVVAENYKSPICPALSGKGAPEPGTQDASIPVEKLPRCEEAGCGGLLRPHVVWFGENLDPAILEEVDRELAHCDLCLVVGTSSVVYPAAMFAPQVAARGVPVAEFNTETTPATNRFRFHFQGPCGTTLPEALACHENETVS
rRNA inh HTS – inhibitors of bacterial rRNA selective over humanized ribosomes; E. coli WT GFP vs humanized-ribosome RFP mutants, fluorescence, 24 h; hits give low values; DMSO median 0, no signal -100; 1.6% of 350,000 active; GFP signal change (wild-type ribosome), % (no concentration beside the values);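 active means significant combined selectivity score with lowered wild-type GFP, culture density cut under 30%, mutant RFP and density less affected; inactive means any of these conditions unmet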
FGF22 binding – FGF22 (human) thermal shift binding; Q9HCT0; recombinant FGF22 thermal shift, SYPRO orange fluorescence; percent of sucrose octasulfate shift, DMSO zero; activity (Tm shift, normalised), % at 9.99 µM; 1.5% of 340,000 active; AID 651658;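 active means mean Tm shift, scaled 0 neutral to 100 positive control, at about 1.3% or above, every replicate too, limit read from the data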
Target sequence (Q9HCT0 whole entry, looked up): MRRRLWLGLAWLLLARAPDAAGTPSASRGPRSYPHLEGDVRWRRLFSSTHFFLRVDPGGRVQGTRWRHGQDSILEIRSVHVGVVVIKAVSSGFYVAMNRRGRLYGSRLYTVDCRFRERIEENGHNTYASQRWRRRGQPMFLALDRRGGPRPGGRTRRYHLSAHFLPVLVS
FN deposit inh – fibronectin deposition inhibition; AH1F fibroblasts, Alexa488-fibronectin deposition fluorescence, overnight; inhibition, % at 12.6 µM; 0.086% of 350,000 active;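 active means mean inhibition across replicates of 30% or more, regardless of how many single replicates reach that level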;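 further: positive control wells lacked labelled fibronectin entirely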
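Material: AH1F fibroblast monolayer depositing Alexa488-labelled fibronectin into matrix / Amount: 10000 AH1F cells per well / Signal: fluorescence 485/525 nm / Medium: DMEM, 2% serum / Compound: single dose, pinned / Incubation: 1 h cell adhesion before compound, then overnight fibronectin incubation / Reagent: Alexa488-FN, 24 nM final / Read-out: inhibition of fibronectin deposition signal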
* marks the source's active call; other numbers are inactive results; . = no result given.

SMILES | Statin myotox sup | E-sel inducer | SIRT5 block | rRNA inh HTS | FGF22 binding | FN deposit inh
COc1ccc2[nH]c(CN3CCN(CC(C)C)C(CCO)C3)c(C)c2c1 (centres undefined) | . | 0 | 2 | . | 43* | -4
CCOc1cc2c(cc1OC)C(c1cccc([N+](=O)[O-])c1)NCC2 (centres undefined) | . | . | -3 | 11 | 43* | 0
O=C(c1cc(S(=O)(=O)N2CCCCC2)ccc1F)N1CCCCC1 | 0 | . | -3 | -1 | 0 | .
COc1ccc(S(=O)(=O)N[C@@H]2C=C[C@H](CC(=O)N3CCc4ccccc4C3)O[C@H]2CO)cc1 | 24 | 0 | 0 | -6 | 0 | 3
COc1ccc(S(=O)(=O)Nc2ccc3c(c2)C(=O)N([C@@H](C)CO)C[C@H](C)[C@H](CN(C)S(=O)(=O)c2ccccc2)OCCCC[C@@H](C)O3)cc1 | . | 0 | 15* | -2 | 0 | .
COc1ccc(S(=O)(=O)N(C)CC(=O)Nc2cccc(C(C)=O)c2)cc1C | -2 | . | . | . | . | 3
O=C(O)C1CCCCC1C(=O)Nc1nc(-c2ccc(Cl)s2)cs1 (centres undefined) | . | . | 4 | -26 | 43* | .
NS(=O)(=O)c1cccc(NC(=O)COC(=O)Cc2ccc(S(=O)(=O)N3CCCCC3)s2)c1 | . | . | 2 | 6 | 43* | 5
CCCc1nc2oc3ccccc3c(=O)c2c(=O)n1-c1ccc(C)cc1 | . | 1 | 0 | -46* | 0 | -2
CC(=O)c1ccc(-c2ccc(C(=O)NCC(c3ccc(F)cc3)N3CCOCC3)o2)cc1 (centres undefined) | -8 | -2 | -5 | -14 | 0 | 6
C[C@@H]1CCCCO[C@H](CN(C)C(=O)CCC(F)(F)F)[C@H](C)CN([C@@H](C)CO)C(=O)c2cc(NC(=O)c3ccncc3)ccc2O1 | . | 0 | . | -3 | . | .
O=S(=O)(NCCc1ccncc1)c1ccc(Br)cc1 | 6 | . | . | . | . | -11
C[C@@H]1CCCCO[C@@H](CN(C)C(=O)Nc2ccc3c(c2)OCO3)[C@@H](C)CN([C@H](C)CO)C(=O)c2cc(NC(=O)Nc3ccc4c(c3)OCO4)ccc2O1 | . | 0 | 17* | 5 | 0 | -5
COc1ccc(Cl)cc1C(=O)NNC(=O)CSc1nnc2ccccn12 | -1 | 0 | 0 | . | 44* | -15
Cc1noc(C)c1NC(=O)N(C)C[C@@H]1OCCCC[C@H](C)Oc2ccc(NC(=O)Nc3ccc(C(F)(F)F)cc3)cc2C(=O)N([C@@H](C)CO)C[C@H]1C | 7 | 0 | -1 | 3 | 0 | 19
COc1ccc(-c2csc(NC(=S)NC(=O)/C=C/c3ccco3)n2)cc1OC | -56 | . | 2 | -14 | 0 | -6
COc1ccc(Cn2cc(CN3CC(N4CCN(Cc5ccccc5F)CC4)CS3(=O)=O)nn2)cc1 (centres undefined) | . | 9 | -2 | -1 | 0 | 1
O=C(CCN1CCCCC1)N[C@@H]1CC[C@@H](CCn2cc(-c3ccccc3)nn2)O[C@@H]1CO | 12 | 0 | 0 | 0 | 0 | .
Cc1ccc(S(=O)(=O)N(C)C[C@H]2OCCCC[C@H](C)Oc3ccc(NS(=O)(=O)c4ccc(Cl)cc4)cc3C(=O)N([C@@H](C)CO)C[C@H]2C)cc1 | 22 | 0 | 26* | -1 | 0 | 4
C/C(N)=C(/C#N)C(=O)COC(=O)CNS(=O)(=O)c1c(F)cccc1F | 10 | . | -1 | 12 | 43* | 15
CC(=O)c1cccc(NC(=O)CN(C)S(=O)(=O)c2ccccc2)c1 | 3 | . | -2 | 4 | 43* | 6
CC(C)NC(=O)N(C)C[C@H]1Oc2cc(C#CC(C)(C)O)ccc2S(=O)(=O)N([C@@H](C)CO)C[C@H]1C | -3 | -2 | -5 | -1 | 0 | 0
CS(=O)(=O)N1N=C(c2ccco2)CC1c1ccc(Br)cc1 (centres undefined) | . | . | -4 | . | 44* | 3
O=C1OC(c2ccc(O)cc2)(c2ccc(O)cc2)c2ccccc21 | 4 | 0 | -1 | . | 0 | -10
CCCCNC(=O)c1c(CSc2ccc(Cl)cc2)noc1C(=O)NCCC | 6 | 0 | -3 | -20 | 0 | 1
SMILES | Statin myotox sup | E-sel inducer | SIRT5 block | rRNA inh HTS | FGF22 binding | FN deposit inh
Cc1cccc(NC(=O)CN2C(=O)N/C(=C/c3cc(C)n(C)c3C)C2=O)c1 | . | . | 0 | -2 | 44* | 0
O=C(CN1CCC(C(O)(c2ccccc2)c2ccccc2)CC1)Nc1cc(Cl)ccc1Cl | 90* | . | -2 | 9 | 0 | .
O=c1c2ccc(F)cc2sn1-c1ccccc1 | -4 | . | -1 | -45 | 0 | .
CCOCCc1nnc(NC(=O)C(C)Oc2ccccc2)s1 (centres undefined) | 2 | 0 | -2 | 5 | 0 | 0
COC(=O)COc1ccc(S(=O)(=O)N2CCc3ccccc3C2)cc1C | 1 | . | . | -26* | . | .
COc1ccc(-c2csc(NC(=S)NC(=O)/C=C/c3ccco3)n2)cc1Br | -48 | 0 | 5 | -41* | 0 | -2
CC(C)(C)c1ccc(OCC(O)CN2CCCC2)cc1 (centres undefined) | -14 | 2 | -30 | 14 | 0 | -1
CC(=O)Nc1ccc2c(c1)C(=O)N(C)[C@H]1CC[C@@H](CC(=O)NCCCN3CCOCC3)O[C@H]1CO2 | -18 | 0 | 2 | 2 | . | -5
COC(=O)c1sc(-c2ccc(Cl)cc2)cc1NC(=O)c1ccccc1C(=O)O | . | 1 | 1 | . | 0 | -11
CCc1cc(CNC(=O)CC2C(=O)NCCN2Cc2cccc(OC)c2)on1 (centres undefined) | . | . | 1 | 16 | 44* | -13
Cc1cc(C)nc(-n2nc(C)c3c(C(F)F)cc(C)nc32)n1 | 115* | . | . | . | . | .
COc1ccc(CCn2c(O)cc3nn(-c4nc5ccccc5s4)c(=O)c-3c2C)cc1 | . | 19 | 5 | -18* | 0 | -8

Assay outcomes: PubChem, Broad Institute
